Reference: ChEMBL document CHEMBL1138762, “Novel cyclooxygenase-1 inhibitors discovered using affinity fingerprints” (J Med Chem, 2004)

molecular target: T1, Prostaglandin G/H synthase 1 (Ovis aries, UniProt P05979); assay: In vitro inhibitory activity against ovine cyclooxygenase-1 (COX-1); settings: not given
T1 sequence (P05979 whole entry): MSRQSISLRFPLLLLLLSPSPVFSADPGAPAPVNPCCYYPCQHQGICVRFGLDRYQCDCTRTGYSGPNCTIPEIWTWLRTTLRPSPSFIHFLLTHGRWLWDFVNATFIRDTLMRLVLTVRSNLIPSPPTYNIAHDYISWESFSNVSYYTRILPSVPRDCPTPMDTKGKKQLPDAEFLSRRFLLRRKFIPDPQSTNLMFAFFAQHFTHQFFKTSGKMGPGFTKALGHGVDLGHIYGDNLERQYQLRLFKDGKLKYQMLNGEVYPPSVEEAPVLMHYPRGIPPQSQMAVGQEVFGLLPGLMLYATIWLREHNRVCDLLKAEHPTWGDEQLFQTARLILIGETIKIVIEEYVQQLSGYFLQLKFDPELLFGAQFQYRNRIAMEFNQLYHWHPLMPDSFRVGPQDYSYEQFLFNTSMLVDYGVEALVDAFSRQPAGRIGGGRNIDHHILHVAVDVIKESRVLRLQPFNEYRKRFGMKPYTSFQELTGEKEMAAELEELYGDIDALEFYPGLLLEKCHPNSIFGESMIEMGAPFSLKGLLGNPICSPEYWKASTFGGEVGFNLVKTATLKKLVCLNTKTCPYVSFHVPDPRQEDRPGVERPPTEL
Method in brief: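 Ovine COX-1 (0.17 unit/μL final) with heme (1 μM final) in Tris-HCl pH 8 buffer, preincubated with compound 10 min at room temperature. Started with saturating TMPD, then arachidonic acid to 10 μM, 5 min at room temperature. Absorbance increase at 590 nm. Half-log steps over −log[M] 9.0–3.5, DMSO 3% final. IC50 from nonlinear Hill fit, mean ± SEM of 2–5 determinations.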

IC50 [µM] | SMILES
6 | O=C(c1ccccc1)c1ccc(O)c(C(=O)c2ccccc2)c1O
29 | COc1c(O)ccc2c1oc1ccccc12
69 | O=C(Nc1ccccc1O)c1ccccc1Cl

molecular target: T2, Prostaglandin G/H synthase 1 (Ovis aries) (UniProt P05979); assay: In vitro inhibitory activity against ovine cyclooxygenase-1 (COX-1) at 200 uM; Inactive; settings: not given
T2 sequence (whole entry): T1 sequence (P05979 whole entry)

SMILES | inhibition [%]
CC(C)Cc1ccc(C(C)C(=O)O)cc1 (configuration not stated) | < 50
CC(C(=O)O)c1ccc(N2Cc3ccccc3C2=O)cc1 (configuration not stated) | < 50
CCCCC1C(=O)N(c2ccccc2)N(c2ccccc2)C1=O | < 50
COc1ccc2c(c1)c(CC(=O)O)c(C)n2C(=O)c1ccc(Cl)cc1 | < 50

Next, values leading:

inhibition [%] | SMILES
< 50 | O=C(O)c1cc(-c2ccc(F)cc2F)ccc1O
< 50 | CCc1cccc2c3c([nH]c12)C(CC)(CC(=O)O)OCC3 (configuration not stated)
< 50 | CN1C(C(=O)Nc2ccccn2)=C(O)c2ccccc2S1(=O)=O
< 50 | Cc1cc(NC(=O)C2=C(O)c3ccccc3S(=O)(=O)N2C)no1
< 50 | CC(C(=O)O)c1ccc(N2CC=CC2)c(Cl)c1 (configuration not stated)
< 50 | CC(C(=O)O)c1cccc(C(=O)c2ccccc2)c1 (configuration not stated)
< 50 | COc1ccc2cc(CC(=O)O)ccc2c1
< 50 | COc1ccc2cc([C@H](C)C(=O)O)ccc2c1
< 50 | COc1ccc2c(c1)c(CC(=O)OCC(=O)O)c(C)n2C(=O)c1ccc(Cl)cc1

molecular target: T2, Prostaglandin G/H synthase 1 (Ovis aries); settings: 200 uM

inhibition [%] | SMILES
< 50 | O=C(O)Cc1ccccc1Nc1c(Cl)cccc1Cl
